Assay results reported in ChEMBL document CHEMBL1141844, “Geranins A and B, new antiprotozoal A-type proanthocyanidins from Geranium niveum” (J Nat Prod, 1999).
Values after ≈ are worked out from the molar mass of the structure shown. Active and inactive are the calls of the source. The calls are words filed in the database; no cut-off is given here.

Tests used:
Giardia intestinalis = test: Antiprotozoal activity against axenically grown trophozoites of Giardia lamblia IMSS:0989:1 after 48 hrs by MTT method; type: functional, organism-based; details: Giardia duodenalis
Outline: (§1)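 Log-phase trophozoites from axenic culture: E. histolytica in TYI-S-33 with 10% bovine serum (inoculum 6 × 10³/mL), G. lamblia in modified TYI-S-33 with 10% calf serum (inoculum 5 × 10⁴/mL). Test material in DMSO/medium at 2.5–200 µg/mL, 48 h, 37 °C. Counted by haemocytometer, then MTT (0.075% final) plus PMS, 45 min, A570. Inhibition converted to probits and regressed on log concentration to give IC50. Duplicates, repeated at least three times.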

A549 = test: Cytotoxicity against human A549 cells after 7 days by MTT method; type: functional, cell-based
Outline: (§2)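 Run at the Purdue Cell Culture Laboratory as a seven-day MTT assay on human solid tumour lines, with adriamycin as the positive control.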

HT-29 = test: Cytotoxicity against human HT-29 cells after 7 days by MTT method; type: functional, cell-based; outline: as §2
MCF7 = test: Cytotoxicity against human MCF7 cells after 7 days by MTT method; type: functional, cell-based; outline: as §2
Entamoeba histolytica = test: Antiprotozoal activity against axenically grown trophozoites of Entamoeba histolytica HM1-IMSS after 48 hrs by MTT method; type: functional, organism-based; outline: as §1

With `COC(=O)c1cc(O)c(O)c(O)c1` [GALLIC ACID METHYL ESTER] the IC50 (Giardia intestinalis) was 49.2 µg/mL (≈ 267 µM), the Activity (A549) was “inactive” and the Activity (HT-29) was “inactive”. The Activity (MCF7) was “inactive” and the IC50 (Entamoeba histolytica) was 144 µg/mL (≈ 780 µM).
With `Oc1ccc([C@H]2Oc3c(c(O)cc4c3[C@H]3c5c(O)cc(O)cc5O[C@@](c5ccc(O)cc5)(O4)[C@@H]3O)C[C@@H]2O)cc1` [GERANIN A] the IC50 (Giardia intestinalis) was 2.4 µg/mL (≈ 4.41 µM), the Activity (A549) was “inactive” and the Activity (HT-29) was “inactive”. The Activity (MCF7) was “inactive” and the IC50 (Entamoeba histolytica) was 185 µg/mL (≈ 339 µM).
With `Cc1ncc([N+](=O)[O-])n1CCO` [METRONIDAZOLE] the Activity (A549) was “inactive”, the Activity (HT-29) was “inactive” and the Activity (MCF7) was “inactive”. For the same compound, the IC50 (Entamoeba histolytica) was 0.04 µg/mL (≈ 0.234 µM).
`O=c1c(O[C@@H]2O[C@H](CO)[C@H](O)[C@H](O)[C@H]2O)c(-c2ccc(O)c(O)c2)oc2cc(O)cc(O)c12` [HYPEROSIDE] was tested, and the IC50 (Giardia intestinalis) was 85.1 µg/mL (≈ 183 µM), the Activity (A549) was “inactive” and the Activity (HT-29) was “inactive”. The Activity (MCF7) was “inactive” and the IC50 (Entamoeba histolytica) was 109 µg/mL (≈ 235 µM).
With `CC1(C)CC[C@]2(C(=O)O)CC[C@]3(C)C(=CC[C@@H]4[C@@]5(C)CC[C@H](C(=O)/C=C/c6ccc(O)c(O)c6)C(C)(C)[C@@H]5CC[C@]43C)[C@@H]2C1` the IC50 (Giardia intestinalis) was 31.2 µg/mL (≈ 51.8 µM), the Activity (A549) was “inactive” and the Activity (HT-29) was “inactive”. For the same compound, the Activity (MCF7) was “inactive” and the IC50 (Entamoeba histolytica) was 22.6 µg/mL (≈ 37.5 µM).
With `Oc1ccc([C@H]2Oc3c(c(O)cc4c3[C@H]3c5c(O)cc(O)cc5O[C@@](c5ccc(O)c(O)c5)(O4)[C@@H]3O)C[C@@H]2O)cc1` [GERANIN B] the IC50 (Giardia intestinalis) was 6 µg/mL (≈ 10.7 µM), the Activity (A549) was “inactive” and the Activity (HT-29) was “inactive”. The Activity (MCF7) was “inactive” and the IC50 (Entamoeba histolytica) was 13.6 µg/mL (≈ 24.3 µM).
